Only some compounds are listed: those with a hit (about 5.6% of all), similar ones and a draw of the others.
MPTP block: mitochondrial permeability transition pore inhibitors, primary screen, biochemical, isolated mouse mitochondria, absorbance; inhibition, % at 10 µM; 1.4% of 360,000 active; Ca2+ swelling absorbance, 30 min; AID 602449, 2012;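 active = inhibition of 50% or more, scaled per plate between neutral and stimulator controls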;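 note: 0% = DMSO wells given calcium and 100% = 1 mM EGTA wells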
aDG glyco act: activators of alpha-DG glycosylation, primary screen, uHTS, Pro5-aDG cells, AlphaScreen; alpha-DG glycosylation AlphaScreen (IIH6); 0% Pro5, 100% B10-LARGE cell signal; activation, % at 10 µM; 0.22% of 360,000 active; AID 624168, 2012;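 active = activation of at least 8% versus controls, or a plate z-score of at least 8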;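 note: Pro5 are CHO cells carrying HIG-tagged alpha-DG that lacks glycosylation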
CHOP inhibitor: inhibitors of CHOP promoter induction, primary screen, cell-based, unfolded protein response, luciferase reporter; CHO-K1 CHOP-promoter luciferase, tunicamycin-induced, 15-18 h; inhibition, % at 10 µM; AID 2732, 2010; 3.8% of 220,000 active;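 active = compounds that reduced the stress-induced luciferase reporter signal by more than about 70% of percent inhibition, limit read from the data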;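 note: 0% = tunicamycin plus vehicle and 100% = wells without tunicamycin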
UPR CHOP act: activators of apoptotic CHOP UPR arm, primary screen, cell-based, CHO-CHOP luciferase reporter, luminescence, uHTS | UPR activation; percent of tunicamycin response over DMSO baseline | activation, % at 10 µM | 0.34% of 330,000 active | AID 449763, 2010;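 active = at 10 µM dose, activation of 40% or more, normalized to positive control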;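 note: 100% = tunicamycin at 10 µg/mL and 0% = DMSO alone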
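Assay system: CHO-CHOP cells, stable luciferase reporter of PERK-eIF2a-CHOP signalling / Buffer or medium: F12 plus 10% serum / Compound dosing: one dose, 10 µM in 0.5% DMSO / Times: 6 h compound treatment, 37 °C / Technique: luciferase luminescence / Read-out: % reporter activation, DMSO baseline versus tunicamycin full activation / Benchmarks: tunicamycin and DMSO controls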
GRIN3A LBD mod: binders of NR3A ligand-binding domain, primary screen, biophysical, differential scanning fluorimetry, uHTS. Tm shift relative to glycine control, % at 25 µM. NR3A LBD differential scanning fluorimetry, Tm shift; 0% = protein alone, 100% = glycine-bound protein. 2.5% of 340,000 active;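 active = melting temperature shift of at least 10% of the positive control shift, at one fixed dose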
UPR XBP1 act: activators of adaptive XBP1 UPR arm, primary screen, cell-based, CHO-XBP1 luciferase reporter, luminescence, uHTS. IRE1-XBP1 UPR activation; percent of tunicamycin response, DMSO as zero. 0.33% of 330,000 active. AID 463104, 2010. activation, % at 20 µM;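 active = versus positive control, 20 µM dose yields 30% or more activation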;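 note: 100% = tunicamycin at 10 µg/mL and 0% = DMSO only wells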
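Material: CHO-XBP1 cells stably carrying IRE1-XBP1-driven luciferase reporter | Medium: F12 with 10% serum | Compound dosing: 20 µM single concentration, DMSO 1% | Incubation: Overnight seeding at 37 °C, 6 h compound treatment at 37 °C | Detection: Steady-Glo luminescence read | Read-out basis: % activation of reporter signal versus tunicamycin and DMSO controls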
* hit, by the source's call; · = no result given.

SMILES | MPTP block | aDG glyco act | CHOP inhibitor | UPR CHOP act | GRIN3A LBD mod | UPR XBP1 act
COc1ccc(Nc2cc(Nc3ccc(OC)cc3)ncn2)cc1 | 1 | 0 | · | -3 | 16* | -2
COc1ccc(OCC(O)Cn2cnc(-c3ccc(Br)cc3)c2)cc1 (centres undefined) | 2 | 0 | 22 | -1 | -10 | -1
CC(C)NC(=O)c1cc(-n2cnnc2)ccc1Cl | -2 | 2 | -5 | -1 | 11* | 0
O=C(Nc1nnc(Cc2c[nH]c3ccccc23)s1)c1ccc(Cl)cc1Cl | 0 | 0 | 10 | 3 | 26* | 0
Cc1ccc2c(c1)N(C(=O)CCC(=O)NCCCN1CCN(C)CC1)CC(C)O2 (centres undefined) | -2 | 0 | · | -1 | 0 | 3
COCCNC(=S)N1CCC(c2nc(-c3ccc(N(C)C)cc3)no2)CC1 | 3 | 0 | 6 | 0 | 3 | 2
CCN(CC)S(=O)(=O)c1ccc2oc(C(=O)O)c(C)c2c1 | 0 | 0 | 17 | 0 | 13* | -1
O=C1NC(=Nc2ccccc2)S/C1=C\C=C\c1ccco1 | 5 | 0 | 87* | 6 | 11* | 0
COc1ccc(CC(=O)Nc2ccc(-c3cn4ccccc4n3)cc2)cc1 | -1 | 0 | 6 | 5 | 3 | 6
COc1ccc(-c2nc(CS(=O)(=O)CC(=O)Nc3ccc(Cl)cc3)c(C)o2)cc1 | 1 | 0 | 97* | 3 | -2 | -1
Oc1ccc(N=Cc2ccc(OCc3ccccc3)cc2)cc1 | 2 | 1 | 32 | 5 | 10* | 0
N#CCC(=O)N/N=C/c1cn(Cc2ccc(Cl)cc2Cl)c2ccccc12 | 4 | 0 | -7 | 0 | 24* | 6
O=C1/C(=C/c2cccc([N+](=O)[O-])c2)CCc2ccccc21 | -2 | 0 | 16 | 4 | 11* | 2
COc1ccc(Cl)c(Cn2c(NCc3ccco3)nc3c2c(=O)n(C)c(=O)n3C)c1 | -5 | 1 | 19 | 2 | 1 | -5
Clc1ccc(-c2cn3c(n2)-c2ccccc2C3)cc1Cl | 2 | 1 | 56 | 2 | 30* | -1
CCOC(=O)c1ccc(NC(=O)c2nc[nH]c2C(=O)N2CCN(c3ccccc3)CC2)cc1 | 1 | 1 | 73* | 1 | -4 | -4
C/C(=N\NC(=O)CNc1cccc(C(F)(F)F)c1)c1cccc(Br)c1 | 3 | 0 | 68 | 1 | 8 | -1
O=C(O)[C@H]1CCCC[C@H]1C(=O)Nc1ccc(S(=O)(=O)N2CCOCC2)cc1 | -1 | 0 | · | 0 | -1 | -2
CCOc1ccc(CN2CCN(CC(O)Cn3c4ccccc4c4ccccc43)CC2)cc1 (centres undefined) | -1 | 0 | 108* | 4 | -1 | 10
O=C(CCN1C(=O)/C(=C/c2ccc(F)cc2)SC1=S)NNC(=O)c1cccnc1 | 38 | 0 | 40 | 2 | -1 | 0
CCc1ccc(CSc2nccn2-c2ccccc2)cc1 | -1 | 0 | 72* | -2 | -7 | -2
Cc1ccnc(SCCn2c(N3CCOCC3)nc3c2c(=O)[nH]c(=O)n3C)n1 | -2 | 0 | · | 3 | -3 | -4
O=C(O)c1cnn(-c2nc(-c3ccc(Cl)cc3)cs2)c1C(F)(F)F | 1 | 0 | · | 6 | 28* | 14
CC(=O)NC(=S)Nc1ccc(NC(=O)c2cccs2)cc1 | 1 | 0 | 14 | 3 | -27 | 3
COCCN(C(=O)c1ccc(COc2ccccc2)o1)c1c(N)n(CC(C)C)c(=O)[nH]c1=O | 0 | 0 | · | -3 | -1 | -4
SMILES | MPTP block | aDG glyco act | CHOP inhibitor | UPR CHOP act | GRIN3A LBD mod | UPR XBP1 act
COCCn1c(=NC(=O)C2COc3ccccc3O2)sc2cc(S(N)(=O)=O)ccc21 (centres undefined) | 2 | 0 | -2 | 0 | 17* | -4
C[C@@H]1CN([C@H](C)CO)C(=O)c2cc(NS(=O)(=O)c3ccc(F)cc3)ccc2O[C@@H]1CN(C)Cc1ccc(Cl)c(Cl)c1 | -1 | 0 | · | 20 | 13* | 27
Cc1nnc(NC(=O)CSc2nnc(Cc3cccn3C)n2CCc2ccccc2)s1 | 15 | 0 | 58 | 0 | -5 | -1
O=C(NCc1c(O)ccc2ccccc12)c1ccccc1 | 0 | 0 | · | 1 | -4 | -6
CC(=O)Nc1cccc(NC(=O)Nc2cccc(F)c2)c1 | 6 | 0 | 12 | 1 | 29* | 1
Cc1nn2c(N)c(-c3ccccc3)cnc2c1-c1ccccc1 | 2 | 0 | · | 7 | 1 | 1
C#CCOCCOCCOCCNc1nc(N2CCN(C(=O)CCCCCCCCCCNC(=O)[C@H](CCCCN)n3cc(C[C@@H](C)CC)nn3)CC2)nc(N2CCN(C(=O)CCCCCCCCCCNC(=O)[C@H](CCCCN)n3cc(C[C@@H](C)CC)nn3)CC2)n1 | -3 | 0 | · | · | 19* | ·
COc1cc2c(cc1NC(=O)c1cc(-c3ccncc3)nc3ccccc13)oc1ccccc12 | 4 | 0 | 85* | -1 | -22 | 0
COc1cc(C)ccc1OCCOc1c(C)cc(Cl)cc1Cl | 1 | 0 | 42 | -2 | 10* | -3
C=CCSC1=N/C(=C\c2ccc(C)o2)C(=O)S1 | 1 | 0 | 72* | -2 | 1 | 7
Cc1ccc(C)c(S(=O)(=O)Nc2ccc(O)c3ccccc23)c1 | 0 | 4.3* | · | 1 | -3 | -2
CCC(C)[C@H](N)c1cn([C@@H](Cc2cc3ccccc3[nH]2)C(=O)N2CCNCC2)nn1 (some centres undefined) | 1 | 0 | 15 | 16 | 3 | -2
Cc1ccc(NC(=O)c2ncn(CC(=O)N[C@H](C)c3cccc4ccccc34)n2)cc1C | 1 | 0 | · | 6 | 18* | 0
Cc1cc(OCC(F)(F)C(F)(F)C(F)(F)C(F)(F)C(F)(F)C(F)F)nc(N)n1 | 45 | 0 | 91* | -1 | -6 | -2
O=C(c1ccco1)N1CCN(c2nc(C3CC3)nc3c2nnn3Cc2ccccc2Cl)CC1 | 0 | 0 | 23 | 0 | -1 | 1
Cc1cc(C)c(C(=O)c2ccc(C(=O)NC(C)(C)C)cc2)c(C)c1 | 0 | 0 | 64 | 2 | -2 | -3
Clc1cccc(Cc2c(-c3cccc(Cl)c3)nc3c4ccccc4ccn23)c1 | 1 | 1 | · | · | · | ·
Oc1ccc(Cc2ccccc2)c2cccnc12 | 0 | 0 | · | · | -3 | ·

Screening data from PubChem.
